According to PubChem BioAssay AID624070 (Broad Institute, 2012):
Records with an inconclusive call do not appear.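 The calls were made as follows: active = fitted curve crosses -35% change at a dose up to twice the top valid dose; inconclusive = flat fit showing 30 to 70% drop, or poor fit; inactive = the rest, including rises or flat curves.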

assay: iron-limited Pseudomonas aeruginosa growth inhibition – whole organism, absorbance 405 nm, EDDHA, dry powder, set 5, dose response (AID 624070); conditions: P. aeruginosa ATCC 15692 + EDDHA, A405, 24-30 h; series mostly up to 120 µM; activity change, negative = inhibition: at the top concentration
Method in brief: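 Assay system: Pseudomonas aeruginosa strain ATCC 15692, whole bacterial cells; incubation: 24–30 h exposure, 37 °C; technique: 405 nm absorbance, pyoverdine; reagent: 2 µM EDDHA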

Activity change, negative = inhibition, inactive:
CCCCC(C#N)c1ccc(Cl)cc1 (stereo not drawn) -27.5%
COCCC(C#N)c1ccc(Cl)cc1 (stereo not drawn) -9.4%
COCCOCCC(C#N)c1ccc(F)cc1 (stereo not drawn) -20.3%
N#Cc1cccc(C(C#N)c2ccc(F)cc2)n1 (stereo not drawn) -55.9% [at 42 µM]
Clc1ccc(C(c2cccc(Cl)n2)c2nn[nH]n2)cc1 (stereo not drawn) 0.409%
N#CC(c1ccc(Cl)cc1)N1CCCC1 (stereo not drawn) -32.5%
CCCCC(C#N)c1ccc(Cl)cn1 (stereo not drawn) -3.36%
CN(C)CCCC(C#N)c1ccc(Cl)cc1 (stereo not drawn) -9.81%
COCCC(C#N)c1ccc(F)cc1 (stereo not drawn) -34.9%
N#CC(c1ccc(F)cc1)c1cccc(Cl)n1 (stereo not drawn) -11%
N#CC(c1ccc(C(F)(F)F)c(Cl)n1)c1ccccc1OC(F)(F)F (stereo not drawn) -11.5%
N#CC1c2ccc(Cl)cc2CCc2cccnc21 (stereo not drawn) -18.7%
CCCCC(C#N)c1ccc(F)cc1 (stereo not drawn) -7.51%
COCCNC(C#N)c1ccc(Cl)cc1 (stereo not drawn) -5.05%
CCCCC(C#N)c1ccc(F)cn1 (stereo not drawn) -1%
COCCOCCC(C#N)c1ccc(Cl)cc1 (stereo not drawn) -0.54%
CCCCC(C#N)c1ccccn1 (stereo not drawn) -2.51%
N#CC(c1ccc(Cl)cc1)c1ccccn1 (stereo not drawn) -20.5%
